According to article PMC11040708 (JACS Au, 2024):

Biological target: N-HSP90α WT (Homo sapiens, UniProt P07900)
Experiment: SPR kinetics, two-state reaction model, amine-coupled protein
Format: binding
In short: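 Protein was pre-incubated with a 100-fold excess of a reference ATP-site inhibitor, diluted to 20 μg/mL in acetate pH 4.50, and amine-coupled to a CM5 chip (~4000 RU). Compounds came from 10 mM DMSO stock as 2-fold series in HEPES/Tween 20 buffer at 30 μL/min, with 120 s contact and 200–600 s dissociation. Solvent-corrected, double-referenced data were fitted with mass transport.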

Kd: 6.06 µM
SMILES: O=c1cc(-c2ccc(O)c(O)c2)oc2cc(O[C@@H]3O[C@H](CO)[C@@H](O)[C@H](O)[C@H]3O)cc(O)c12 [compound 5]
